# Active and inactive are the calls of the source. The calls are words filed in the database; no cut-off is given here.
# Organism: Cavia porcellus
# Assay: Inhibition of LTD4-induced contraction in guinea pig ileum. Not active at highest concentration tested, 3 x 10 E-6 M
# Format: functional
# Settings: not given
# Method in brief: (§1)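 Isolated guinea pig ileum contracted with a submaximal concentration of LTD4. Two, three or four antagonist concentrations were tested on a single ileum. […] Alternatively, pKB was taken as -log of the antagonist concentration producing a twofold rightward shift of the LTD4 concentration-response curve.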
row,-Log IC50,Structure (SMILES)
1,inactive,CC(=O)c1ccc(COc2ccc(Cc3nnn[nH]3)cc2)cc1O

# Organism: Cavia porcellus
# Assay: Inhibition of LTD4-induced contraction in guinea pig ileum. Not active at highest concentration tested, 1 x 10 E-5 M
# Format: functional
# Settings: not given
# Method in brief: as §1
row,-Log IC50,Structure (SMILES)
1,inactive,CCCc1c(COc2ccc(-c3nn[nH]n3)cc2)ccc(C(=O)c2ccccc2)c1O
2,inactive,CCCc1c(COc2ccc(Cc3nnnn3C)cc2)ccc(C(C)=O)c1O

# Organism: Cavia porcellus
# Assay: Antagonist activity was evaluated against LTD4-induced contraction in guinea pig ileum
# Format: functional
# Settings: read-out: pA2 (converted)
# Method in brief: as §1
row,Structure (SMILES),Kb
1,CCCc1c(OCCCCc2nnn[nH]2)ccc(C(C)=O)c1O [TOMELUKAST],63.1 nM

# Target: Cysteinyl leukotriene receptor (Cavia porcellus)
# Assay: Inhibition of LTD4-induced contraction in guinea pig ileum
# Settings: not given
row,Structure (SMILES),-Log IC50
1,CCc1c(COc2ccc(-c3nn[nH]n3)cc2)ccc(C(C)=O)c1O,7.9
2,CCCc1c(OCc2ccc(-c3nn[nH]n3)cc2)ccc(C(C)=O)c1O,7
3,CCCc1c(COc2ccc(Cc3nnn[nH]3)cc2)ccc(/C(C)=N\O)c1O,5.8
4,CCCc1c(COc2ccc(/C=C/c3nn[nH]n3)cc2)ccc(C(C)=O)c1O,7.4
5,CCc1c(COc2ccc(Cc3nnn[nH]3)cc2)ccc(C(C)=O)c1O,7.9
6,CCCc1c(COc2ccc(CCc3nnn[nH]3)cc2)ccc(C(C)=O)c1O,8.1
7,CC(=O)c1ccc(COc2ccc(Cc3nnn[nH]3)cc2)c(CC(C)C)c1O,7.7
8,CCCc1c(CSCc2ccc(-c3nn[nH]n3)cc2)ccc(C(C)=O)c1O,6.5
9,CCCc1c(COc2ccc(-c3nn[nH]n3)cc2)ccc(C=O)c1O,6.4
10,CCCc1c(COc2cccc(OCc3nn[nH]n3)c2)ccc(C(C)=O)c1O,8

# Second part, the compound after the results:
row,-Log IC50,Structure (SMILES)
1,7.9,CCCc1c(COc2ccc(C(C)c3nnn[nH]3)cc2)ccc(C(C)=O)c1O (stereo unspecified)
2,7.3,CCCc1c(COCCOc2ccc(-c3nn[nH]n3)cc2)ccc(C(C)=O)c1O
3,7.7,CCCc1c(CSc2ccc(-c3nn[nH]n3)cc2)ccc(C(C)=O)c1O
4,7.9,CCCCc1c(COc2ccc(-c3nn[nH]n3)cc2)ccc(C(C)=O)c1O
5,8,CCCc1c(COc2ccc(-c3nn[nH]n3)cc2)ccc(C(C)=O)c1O
6,6.2,CCCc1c(COc2ccc(Cc3nnn(C)n3)cc2)ccc(C(C)=O)c1O
7,7,CCCc1c(COCCOc2ccc(Cc3nnn[nH]3)cc2)ccc(C(C)=O)c1O
8,7,CC(=O)c1ccc(COc2ccc(-c3nn[nH]n3)cc2)c(C)c1O
9,7.3,CCCc1c(COc2ccc(CCCc3nnn[nH]3)cc2)ccc(C(C)=O)c1O
10,7.5,CCCc1c(CNc2ccc(Cc3nnn[nH]3)cc2)ccc(C(C)=O)c1O
11,7,CCCc1c(COc2ccc(Cc3nnn[nH]3)cc2)ccc(C(=O)CC)c1O
12,7.8,CCCc1c(COc2ccc(OCc3nn[nH]n3)cc2)ccc(C(C)=O)c1O
13,8,CCCc1c(COc2ccc(Cc3nnn[nH]3)cc2)ccc(C(C)=O)c1O [LY-163443]
14,6.2,CCCc1c(COc2ccccc2Cc2nnn[nH]2)ccc(C(C)=O)c1O
15,6.3,CCCc1c(COc2ccc(Cc3nnn[nH]3)cc2)ccc(C(C)=O)c1OC
16,7,CCCc1c(COc2cccc(Cc3nnn[nH]3)c2)ccc(C(C)=O)c1O
17,7.8,CCCCc1c(COc2ccc(Cc3nnn[nH]3)cc2)ccc(C(C)=O)c1O

# Source: ChEMBL document CHEMBL1123927, “Leukotriene receptor antagonists. 2. The [[(tetrazol-5-ylaryl)oxy]methyl]acetophenone derivatives” (J Med Chem, 1987)
